Results on ten molecules are retold here after ChEMBL document CHEMBL1125911, “Synthesis and biological activity of new HMG-CoA reductase inhibitors. 3. Lactones of 6-phenoxy-3,5-dihydroxyhexanoic acids” (J Med Chem, 1991).

The species named for assay [1] is Sus scrofa. Put plainly: In vitro inhibition of Cu2+ catalyzed LDL oxidation. The assay is classed as functional. An outline of the steps: (§1)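 Porcine plasma LDL isolated by sequential ultracentrifugation (density 1.019-1.063 g/mL), dialysed against PBS pH 7.4, then diluted to 0.1 mg/mL protein. Preincubated 1 h at 37 °C under N2 with compound in ethanol. Oxidised with 5 μM Cu2+ for 2 h at 37 °C in air. Fluorescence read at ex 365/em 430 nm.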

The target in assay [2] is T1, 3-hydroxy-3-methylglutaryl-coenzyme A reductase (Homo sapiens) (UniProt P04035).
T1 sequence (whole entry): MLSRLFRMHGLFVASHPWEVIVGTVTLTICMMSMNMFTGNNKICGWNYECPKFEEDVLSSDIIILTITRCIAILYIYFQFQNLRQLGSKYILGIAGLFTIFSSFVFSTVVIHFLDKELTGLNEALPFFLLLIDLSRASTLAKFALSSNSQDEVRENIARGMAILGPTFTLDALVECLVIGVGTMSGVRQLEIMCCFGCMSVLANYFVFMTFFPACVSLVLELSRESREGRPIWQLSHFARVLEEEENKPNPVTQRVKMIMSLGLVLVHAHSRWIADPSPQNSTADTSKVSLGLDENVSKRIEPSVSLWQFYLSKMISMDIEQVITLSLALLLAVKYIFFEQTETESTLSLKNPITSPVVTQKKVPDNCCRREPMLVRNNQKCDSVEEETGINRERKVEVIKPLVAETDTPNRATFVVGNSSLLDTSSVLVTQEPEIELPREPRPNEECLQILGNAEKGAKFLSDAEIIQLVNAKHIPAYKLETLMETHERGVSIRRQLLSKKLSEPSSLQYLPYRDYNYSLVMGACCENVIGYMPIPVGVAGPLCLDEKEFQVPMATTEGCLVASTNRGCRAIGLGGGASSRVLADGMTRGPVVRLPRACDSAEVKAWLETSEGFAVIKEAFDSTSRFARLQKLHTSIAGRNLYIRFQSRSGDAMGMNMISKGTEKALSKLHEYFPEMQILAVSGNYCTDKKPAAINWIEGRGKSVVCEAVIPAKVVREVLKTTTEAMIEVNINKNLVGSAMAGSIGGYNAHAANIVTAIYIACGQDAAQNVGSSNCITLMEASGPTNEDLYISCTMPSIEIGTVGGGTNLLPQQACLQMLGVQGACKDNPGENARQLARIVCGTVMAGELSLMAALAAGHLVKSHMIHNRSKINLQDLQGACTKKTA
As to the kind of experiment: (§2) Inhibition of HMG-CoA reductase compared to mevinolin. The assay is classed as functional. An outline of the steps: (§3)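 Solubilized, partially purified rat liver HMG-CoA reductase. IC50 from four or five inhibitor concentrations. Relative potency compared IC50 with mevinolin (set to 100), corrected for molecular weight.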

For assay [3], the target named is T2, 3-hydroxy-3-methylglutaryl-coenzyme A reductase (Rattus norvegicus) (UniProt P51639).
T2 sequence (whole entry): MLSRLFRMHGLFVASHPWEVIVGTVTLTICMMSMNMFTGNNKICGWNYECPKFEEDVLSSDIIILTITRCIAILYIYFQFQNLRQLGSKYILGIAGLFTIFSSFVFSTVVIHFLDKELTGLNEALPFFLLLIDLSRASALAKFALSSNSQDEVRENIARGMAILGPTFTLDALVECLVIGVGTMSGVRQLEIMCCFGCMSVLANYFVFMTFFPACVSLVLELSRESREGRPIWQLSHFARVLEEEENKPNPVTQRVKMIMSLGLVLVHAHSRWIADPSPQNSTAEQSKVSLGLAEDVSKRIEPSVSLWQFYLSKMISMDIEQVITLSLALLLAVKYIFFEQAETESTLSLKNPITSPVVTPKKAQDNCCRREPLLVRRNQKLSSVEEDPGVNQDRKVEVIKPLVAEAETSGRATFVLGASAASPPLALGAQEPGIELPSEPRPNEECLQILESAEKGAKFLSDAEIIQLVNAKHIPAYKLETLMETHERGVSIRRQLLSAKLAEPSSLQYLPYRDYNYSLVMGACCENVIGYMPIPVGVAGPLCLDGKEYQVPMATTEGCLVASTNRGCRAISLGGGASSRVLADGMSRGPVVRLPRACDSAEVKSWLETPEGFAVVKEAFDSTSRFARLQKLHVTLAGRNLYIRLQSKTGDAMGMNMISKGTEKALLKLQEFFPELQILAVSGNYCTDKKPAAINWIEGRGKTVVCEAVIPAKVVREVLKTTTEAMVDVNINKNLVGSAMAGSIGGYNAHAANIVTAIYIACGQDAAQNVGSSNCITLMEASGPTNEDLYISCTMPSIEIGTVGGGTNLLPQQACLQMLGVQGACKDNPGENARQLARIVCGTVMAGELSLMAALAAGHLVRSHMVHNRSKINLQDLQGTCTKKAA
Described as §2. In a few lines: as §3

The species named for assay [4] is Rattus norvegicus. Put plainly: In vitro inhibition of microsomal lipid peroxidation at 10e-5 M conc. It is filed as functional. In a few lines: (§4)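 Rat liver microsomes in 50 mM Tris-HCl pH 7.4 with 100 mM KCl and 6.0 mM MgCl2, final protein 0.4 mg/mL. Peroxidation was started with ADP (2 mM)/FeCl3 (10 μM) plus an NADPH-regenerating system. Incubation 30 min at 37 °C with shaking. Thiobarbituric acid reactive substances were read at 535 nm.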

Assay [5] addresses T3, 3-hydroxy-3-methylglutaryl-coenzyme A reductase (Homo sapiens, UniProt P04035).
T3 sequence (P04035 whole entry): T1 sequence (whole entry)
Put plainly: Inhibition of the incorporation of sodium [14C]acetate into cholesterol in HEP G2 cells. It is filed as functional, cell-based, HepG2.

Assay [6] deals with T4, 3-hydroxy-3-methylglutaryl-coenzyme A reductase (Rattus norvegicus, UniProt P51639).
T4 sequence (P51639 whole entry): T2 sequence (whole entry)
As to the kind of experiment: In vitro inhibition of HMG-CoA reductase in solubilized rat liver.

The species entered for assay [7] is Rattus norvegicus. As to the kind of experiment: Compound was tested for inhibition of microsomal lipid peroxidation and the potency relative to terbufucine was determined. It is filed as functional. In a few lines: as §4
Assay [8] is filed under the species Sus scrofa. As to the kind of experiment: Compound was tested for inhibition of Cu2+ catalyzed LDL oxidation and the potency relative to terbufucine was determined. The assay is classed as functional. In a few lines: as §1
Assay [9] relates to Oryctolagus cuniculus. As to the kind of experiment: Tested in vivo for hypocholesterolemic activity by measuring its ability to decrease serum total cholesterol, after oral administration of 10 mg/kg body wt. per day in normolipidemic NZW rabbits. It is filed as functional. In a few lines: (§5)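 NZW rabbits (n = 5 or 6) dosed orally daily for 10 days. Serum total cholesterol reported as % change versus control. For 20 mg/kg, that dose was given on days 11-20 after 10 mg/kg, with the value read on day 20. Error given as SEM.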

For assay [10], the species on record is Rattus norvegicus. Put plainly: Potency relative to mevinolin was determined with respect to IC50. […]. The assay is classed as functional.
Assay [11] relates to Rattus norvegicus. Put plainly: In vivo inhibition of hepatic cholesterol de novo synthesis in rat after oral administration of 5 mg/kg dose. It is filed as functional.
For assay [12], the species on record is Sus scrofa. As to the kind of experiment: In vitro inhibition of Cu2+ catalyzed LDL oxidation at 10e-5 M conc. The assay is classed as functional. An outline of the steps:
as §1

The test system of assay [13] is Oryctolagus cuniculus. As to the kind of experiment: Tested in vivo for hypocholesterolemic activity by measuring its ability to decrease serum total cholesterol, after oral administration of 5 mg/kg body wt. per day in normolipidemic NZW rabbits. It is filed as functional. An outline of the steps: as §5
The target in assay [14] is T4, 3-hydroxy-3-methylglutaryl-coenzyme A reductase. As to the kind of experiment: In vitro inhibition of solubilized HMG-CoA reductase in rat liver.
Assay [15] relates to Oryctolagus cuniculus. As to the kind of experiment: Tested in vivo for hypocholesterolemic activity by measuring its ability to decrease serum total cholesterol, after oral administration of 50 mg/kg body wt. per day in normolipidemic NZW rabbits. The assay is classed as functional. An outline of the steps:
as §5

Take `CC(C)c1c(O)c(C(C)C)c(C(C)C)c(OCC(O)C[C@@H](O)CC(=O)[O-])c1-c1ccc(F)cc1.[Na+]` (stereo partly drawn): the IC50 – broadly, the concentration that inhibits the measured activity by half – was determined as 1100 nM in the assay listed under Sus scrofa [1], 5.6 nM in assay [5] and 20 nM in assay [6]. For the same molecule, the Relative potency is 900 in assay [2], 34 in assay [3], less than 0.1 in the assay listed under Rattus norvegicus [7] and 10 in the assay listed under Sus scrofa [8]. Further, the inhibition (usually how much of the control response was suppressed) in the assay listed under Rattus norvegicus [4] is 27%.

Turning to `CC(C)c1cc(C(C)(C)C)cc(-c2ccc(F)cc2)c1OCC1C[C@@H](O)CC(=O)O1` (stereo partly drawn), the Change with Oryctolagus cuniculus [9] is listed as -15%. This molecule also yielded a Relative potency in the assay listed under Rattus norvegicus [10] of 6. This molecule came in with a Cholesterol in the assay with Rattus norvegicus [11] of 95.7%.

Take `CC(C)c1cc(Sc2ccc(F)cc2)cc(-c2ccc(F)cc2)c1OCC(O)C[C@@H](O)CC(=O)[O-].[Na+]` (stereo partly drawn): the IC50 was more than 10000 nM in the assay listed under Sus scrofa [1], 0.5 nM in assay [5] and 6 nM in [6]. This molecule gave an inhibition at 10 µM in the assay listed under Sus scrofa [12] of 41%. The results for the Relative potency (in [2]; in the assay listed under Rattus norvegicus [7]; in the assay filed under Sus scrofa [8]) were 10000, less than 0.1 and 0.1, respectively. The inhibition in the assay filed under Rattus norvegicus [4] is less than 10%. In addition, the Change in the assay on Oryctolagus cuniculus [13] is on record as -46%.

`O=C(O)C[C@H](O)C[C@H](O)/C=C/c1c(Cl)cc(Cl)cc1-c1ccc(F)cc1` came in with a concentration for half-maximal inhibition (IC50) in assay [14] of 4.5 nM.

With `CC(C)(C)c1cc(C(C(=O)O)c2cc(C(C)(C)C)c(O)c(C(C)(C)C)c2)cc(C(C)(C)C)c1O` [TERBUFICIN], the IC50 in the assay filed under Sus scrofa [1] was found to be 110 nM. Moreover, the Relative potency in the assay listed under Rattus norvegicus [7] came out at 100.

For the molecule `CC(=O)[O-].CC(C)c1c(OC[C@@H](O)C[C@@H](O)CC(=O)[O-])c(C(C)C)c(C(C)C)c(O)c1-c1ccc(F)cc1.[Na+].[Na+]`, the figures for the half-inhibitory concentration (IC50) (in the assay filed under Sus scrofa [1]; in [5]) were 6000 nM and 4.1 nM, respectively. The Relative potency in assay [2] is 1200; in the assay filed under Rattus norvegicus [7] it was less than 0.1; in the assay listed under Sus scrofa [8], 2. This molecule also gave an inhibition in the assay listed under Rattus norvegicus [4] of less than 10%. In the assay with Oryctolagus cuniculus [13], the Change is reported as -12%.

Consider `Cc1cc(Cl)cc(CCCOc2ccc(Cl)cc2)c1OCC1C[C@@H](O)CC(=O)O1` (stereo partly drawn), for which, in the assay with Oryctolagus cuniculus [15], the Change is -2%. The same molecule displayed a Relative potency in the assay filed under Rattus norvegicus [10] of 87. In the assay with Rattus norvegicus [11], this molecule came in with a Cholesterol of 25.2%.

On to `Cc1c(CCC(O)C[C@@H](O)CC(=O)O)c(-c2ccc(F)cc2)cn1-c1ccccc1` (stereo partly drawn), for which the IC50 in assay [14] stood at 35 nM.

For the molecule `CC(C)c1cc(-c2ccccc2)nc(-c2ccc(F)cc2)c1/C=C/[C@@H](O)C[C@@H](O)CC(=O)O`, it took 3 nM to reach half-maximal inhibition in [14] (IC50).

Turning to `Cc1cc(C)c(OCC2C[C@@H](O)CC(=O)O2)c(C(c2ccc(F)cc2)c2ccc(F)cc2)c1` (stereo partly drawn), the Change in the assay on Oryctolagus cuniculus [15] is given as -19%. This molecule also yielded a Relative potency in the assay listed under Rattus norvegicus [10] of 33. The molecule further gave a Cholesterol with Rattus norvegicus [11] of 71.6%.
